Screens: PubChem BioAssay, The Scripps Research Institute Molecular Screening Center
Sampled rows, rich in hits. Any-hit rate of the full collection: about 2.9%.
mABHD4 FP – ABHD4 (mouse) inhibition, primary FP screen; Q8VD66; purified mABHD4, FP-Rh probe fluorescence polarization; inhibition, % at 8.92 µM; hit rate 0.54% among 370,000;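 active means inhibition exceeding the mean over every tested compound plus 3 SD, cut at about 30% in these data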;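 further: 0% = plate median of compound wells and 100% = S159A mutant with DMSO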
Target sequence (Q8VD66 whole entry, looked up): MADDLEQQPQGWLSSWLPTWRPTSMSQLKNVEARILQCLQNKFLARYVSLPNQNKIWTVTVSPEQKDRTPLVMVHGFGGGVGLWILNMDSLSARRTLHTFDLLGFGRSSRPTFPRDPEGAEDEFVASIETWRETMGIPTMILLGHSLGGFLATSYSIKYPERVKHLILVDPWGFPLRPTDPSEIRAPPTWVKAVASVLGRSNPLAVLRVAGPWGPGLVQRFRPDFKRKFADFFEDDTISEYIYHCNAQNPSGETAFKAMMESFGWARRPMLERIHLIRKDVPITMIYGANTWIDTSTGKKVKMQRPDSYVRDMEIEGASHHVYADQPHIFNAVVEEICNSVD
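system = mouse ABHD4 enzyme, wild type | medium = HEPES pH 7.0, NaCl, Pluronic buffer | also added = FP-Rh probe | incubation = Enzyme–compound pre-incubation 45 min, then probe 60 min, both 25 °C | technique = fluorescence polarization, excitation 525 nm, emission 598 nm, BODIPY TMR filters | controls = S159A mutant high control, sample median low control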
HTRA1 inhibitor – HTRA1 (human) protease inhibition. Q92743. recombinant HTRA1, FP-rhodamine activity-based probe, fluorescence polarization. inhibition, % at 5.96 µM. hit rate 0.5% among 340,000; in the data active means inhibition above about 36%;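 further: 0% = enzyme with DMSO and 100% = wells lacking enzyme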
TCR-CD3 inh – inhibitors of human TCR-CD3 interaction. TAMRA-labeled TCR probe fluorescence, biochemical. inhibition, % at 9.4 µM. hit rate 0.37% among 360,000. AID 651800;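 further: recombinant mutant TCR 2C K166C tagged with TAMRA read by polarization; 0% = receptor in buffer alone and 100% = receptor with positive control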
PAD4 inh – inhibitors of human PAD4. Q9UM07. recombinant PAD4, RCA probe fluorescence polarization. inhibition, % at 6.36 µM. hit rate 0.41% among 330,000. AID 485272;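 active means percent inhibition above a cutoff equal to the mean of all tested compounds plus 3 SD, cut at about 15% in these data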;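 further: 0% = PAD4 with RCA probe and DMSO and 100% = probe without PAD4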
SIAE primary – human SIAE inhibition, primary screen. hit rate 0.69% among 370,000. SIAE FP-Rh probe binding, fluorescence polarization. inhibition, % at 9.66 µM. Q9HAT2;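 active means inhibition above a cutoff: mean of compounds within the control limits plus 3 SD of those, cut at about 17% in these data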;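 further: 0% = plate median of compound wells and 100% = probe without SIAE protein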
PRMT1 inh – blocks human protein arginine methyltransferase 1. recombinant PRMT1, activity-based probe fluorescence polarization. inhibition, % at 2.79 µM. hit rate 1.3% among 370,000. AID 652257. Q99873;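 active means inhibition above about 21% made by adding two undisclosed values, limit read from the data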
Target sequence (Q99873 whole entry, looked up): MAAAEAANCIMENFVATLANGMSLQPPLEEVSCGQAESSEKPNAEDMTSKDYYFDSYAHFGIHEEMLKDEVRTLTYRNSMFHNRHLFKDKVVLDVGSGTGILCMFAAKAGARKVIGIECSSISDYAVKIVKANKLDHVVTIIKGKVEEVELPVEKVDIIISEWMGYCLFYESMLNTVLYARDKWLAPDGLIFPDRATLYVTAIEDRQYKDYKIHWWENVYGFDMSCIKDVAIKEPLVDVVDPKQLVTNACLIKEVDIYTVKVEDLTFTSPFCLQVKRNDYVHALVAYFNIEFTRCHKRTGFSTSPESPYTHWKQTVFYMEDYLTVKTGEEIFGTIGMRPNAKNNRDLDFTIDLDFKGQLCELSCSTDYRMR
BSA TAMRA ctr – counter-screen for TCR-CD3 interaction inhibitors: BSA probe; shares compounds with TCR-CD3 inh; AID 652035; inhibition, % at 9.4 µM; TAMRA-labeled BSA probe fluorescence counterscreen; hit rate 10% among 1,200; in the data active means inhibition above about 23%;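 further: 0% = buffer low control and 100% = reference high control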
TCR-CD3 conf – TCR-CD3 interaction inhibition, confirmation. shares compounds with TCR-CD3 inh. TAMRA-labeled TCR probe fluorescence binding assay. inhibition, % at 9.4 µM. hit rate 48% among 1,200. AID 652036
PRMT1 inh conf – PRMT1 (human) inhibition, FP confirmation. inhibition, % at 2.79 µM. recombinant His-PRMT1, activity-based probe fluorescence polarization. shares compounds with PRMT1 inh. hit rate 42% among 3,300;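 active means mean inhibition across replicates above the hit cutoff derived for the earlier primary screen, cut at about 22% in these data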
mABHD4 conf – confirmation of mouse ABHD4 inhibitors | inhibition, % at 8.92 µM | purified mABHD4, FP-Rh probe fluorescence polarization | shares compounds with mABHD4 FP | hit rate 55% among 1,800;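 active means mean inhibition across replicates above the hit cutoff set in the primary screen, cut at about 30% in these data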;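 further: 0% = wild-type ABHD4 with DMSO and 100% = catalytically dead S159A mutant with DMSO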
SIAE confirm – confirmation of human SIAE inhibitors. AID 1117263. hit rate 13% among 2,300. shares compounds with SIAE primary. inhibition, % at 9.66 µM. SIAE FP-Rh activity-based probe, fluorescence polarization;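 active means mean inhibition of the replicates above the hit cutoff set in the primary screen, cut at about 17% in these data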;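 further: 0% = SIAE with DMSO and probe and 100% = probe without SIAE; inhibitors lower polarization as more probe stays unbound to SIAE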
Numbers without * were called inactive; · = no result given. Unless noted, no stated cut-off is given here; in the data, active means inhibition above about 19%; inactive means the rest.

SMILES	mABHD4 FP	HTRA1 inhibitor	TCR-CD3 inh	PAD4 inh	SIAE primary	PRMT1 inh	BSA TAMRA ctr	TCR-CD3 conf	PRMT1 inh conf	SIAE confirm	others
C/C(=N\NC(=O)COc1cccc(C)c1)c1ccc2ccccc2c1O	49*	13	28*	·	-3	2	-14	16	·	·	mABHD4 conf=46*
Nc1c(C(=O)NCC2CCCO2)sc2nc3c(c(-c4ccco4)c12)CC/C3=C\c1ccco1 (stereo not given)	32*	40*	39*	·	23*	36*	-4	24*	47*	16	mABHD4 conf=29
C[C@@H]1CCN(C2CC2)S(=O)(=O)c2c(cccc2N2CC[C@H](O)C2)O1	0	·	·	·	-1	1	·	·	·	·
Cc1ccsc1C(=O)N1CC=C(c2ccccc2)CC1	5	-1	-11	-6	3	2	·	·	·	·
Oc1cc2c(cc1O)[C@H]1c3ccc(O)c(O)c3OC[C@@]1(O)C2	33*	24	128*	7	-9	43*	65*	116*	38*	·	mABHD4 conf=12
CCOc1ccc(NC(=O)NNC(=O)c2ccc3ccccc3c2O)cc1	28	18	32*	-7	21*	1	-8	23*	·	2
Cc1ccccc1NC(=S)N/N=C/c1ccc(O)cc1O	34*	35	20*	1	14	-1	-16	7	·	·	mABHD4 conf=11
CCN(CC)C(=O)CC[C@H]1CC[C@]2(CCCN(Cc3ccc(OC)cc3)C2)O1	0	·	·	·	-1	-3	·	·	·	·
CCOc1ccc2[nH]c(=O)c(CN(Cc3ccco3)C(=O)c3cccc(F)c3)cc2c1	·	2	·	-2	·	·	·	·	·	·
O=C(N/N=C/c1ccncc1)c1cc([N+](=O)[O-])cc([N+](=O)[O-])c1O	32*	34	38*	0	3	5	4	48*	·	·	mABHD4 conf=36*
CN1C(c2ccccc2)CC2CN(c3ccccc3)C(=O)C21 (stereo not given)	1	·	·	·	3	-3	·	·	·	·
Cn1ccc(-c2ccccc2)n1	6	3	-12	1	-7	3	·	·	·	·
c1coc(-c2nc(-c3ccco3)c(-c3ccco3)nc2-c2ccco2)c1	54*	74*	26*	45*	29*	78*	-7	8	15	9	mABHD4 conf=43*
Cc1ccc(C(=O)Nc2nc(-c3ccco3)c(-c3ccco3)s2)o1	36*	5	31*	·	41*	38*	-1	0	29*	-19	mABHD4 conf=-13
O=C(Cc1csc(N2CCOCC2)n1)N/N=C/c1ccc(O)c(O)c1O	22	17	41*	·	31*	8	-15	17	·	18*
CC1(C)CC(=O)C2=C(C1)OC(N)=C(C#N)C2c1cc2c(cc1[N+](=O)[O-])OCO2 (stereo not given)	34*	8	4	-5	5	58*	·	·	31*	·	mABHD4 conf=2
Oc1c(N=Nc2nn[nH]n2)ccc2ccccc12	26	·	37*	·	25*	35*	146*	104*	·	44*
COc1ccc(CCNC(=O)C(=O)NCC2OCCN2S(=O)(=O)c2ccc(OC)cc2)cc1 (stereo not given)	7	-7	49*	5	2	30*	-3	7	0	·
O=C(CSc1nc2ccccc2o1)Nc1nc2ccccc2s1	-14	-14	2	-1	-9	0	·	·	·	·
CCN(CC)CCCN1C(=O)C2=C(C1=O)C1N(C)c3ccccc3[C@@]13C[C@@H](CO)N(C(=O)CCC(=O)OC)C3=N2 (stereo not given in full)	-3	·	·	·	3	-2	·	·	·	·
COc1ccccc1NC(=O)OC1CCC12CCCCC2 (stereo not given)	-1	·	·	·	-4	1	·	·	·	·
CCN1C(=O)/C(=C2\SC(=S)N(NC(=O)c3ccccc3O)C2=O)c2ccccc21	31*	28	31*	1	19*	9	-9	15	·	26*	mABHD4 conf=73*
COc1ccc(CNS(=O)(=O)c2cc3c(cc2Br)CC(C)N3C(C)=O)cc1 (stereo not given)	2	·	·	·	9	-1	·	·	·	·
O=C(O)C1CCCC2CN3CCc4c([nH]c5ccccc45)C3C(O)C21 (stereo not given)	22	12	27*	2	19*	8	3	3	·	-3
c1ccc2c(c1)CC1(CCCCC1)n1nnnc1-2	4	-3	9	2	12	-2	·	·	·	·
SMILES	mABHD4 FP	HTRA1 inhibitor	TCR-CD3 inh	PAD4 inh	SIAE primary	PRMT1 inh	BSA TAMRA ctr	TCR-CD3 conf	PRMT1 inh conf	SIAE confirm	others
Cc1nn(-c2ccccc2)c2sc(C(=O)N3CCN(Cc4ccc(F)cc4)CC3)cc12	-15	·	·	·	-12	4	·	·	·	·
O=C(CCCSc1ccccc1)Nc1nc(-c2ccco2)c(-c2ccco2)s1	-1	-19	23*	-17	28*	44*	-11	-3	2	-10
CCCC(=O)N(Cc1cc(=O)[nH]c2ccccc12)c1ccccc1OC	0	-9	-4	-6	0	2	·	·	·	·
S=C(Nc1cccc2ccccc12)Nc1cccc2ccccc12	25	4	0	·	9	3	·	·	·	·
Cc1[nH]n(-c2ccccc2)c(=O)c1C(C[N+](=O)[O-])c1ccc(Cl)cc1 (stereo not given)	7	5	7	-1	9	-1	·	·	·	·
Nc1nc(-c2ccco2)cs1	19	1	-2	2	0	8	·	·	·	·
Cc1cccc(N=C2NC(=O)/C(=C/C=C/c3ccco3)S2)c1C	21	32	13	-8	18*	29*	·	·	31*	6
CC(C)(C)c1ccc(S(=O)(=O)N2CCCC(C(=O)N3CCN(Cc4ccccc4)CC3)C2)cc1 (stereo not given)	-3	·	·	·	3	-3	·	·	·	·
Clc1ccccc1N=Nc1ccccn1	41*	27	28*	·	20*	63*	8	13	·	4	mABHD4 conf=5
Cn1ccc2c(N3CCCCCCC3)cc3c(c21)C1CCC3O1 (stereo not given)	40*	·	91*	·	49*	13	-3	-1	·	6	mABHD4 conf=6
COc1ccc(C(=O)NC(=O)COC(=O)c2ccc3ncsc3c2)cc1	·	·	·	-3	·	·	·	·	·	·
C/C(=N\NC(=O)c1cc(O)ccc1O)c1cccc(NC(=O)c2cccc(Cl)c2)c1	54*	2	43*	-9	33*	31*	-13	15	·	20*	mABHD4 conf=36*
